These results are taken from ChEMBL document CHEMBL1177876, “Design and synthesis of 10-alkoxy-5, 6-dihydro-triazolo[4,3-d]benzo[f][1,4]oxazepine derivatives with anticonvulsant activity” (Eur J Med Chem, 2010).

In general, TD50 refers to the 50% point of the dose-response relation for the toxic effect studied. One may read the ED50 as the dose that gives a 50% effect, or the effect in half of the subjects.

The source made the active and inactive calls.

Data set [1] has as its system Mus musculus. Kind of data set: Anticonvulsant activity in mouse assessed as protection against maximal electroshock-induced seizures at 30 mg/kg, ip measured after 0.5 hrs. The format is functional, organism-based. Also noted: dose 30 mg/kg. A digest of the protocol: (§1)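 Phase-I MES screen in KunMing mice, 18–22 g. Compounds dissolved in DMSO and given i.p. at 30, 100 or 300 mg/kg. The MES test followed the NIH ADD protocol and was read at 0.5 h and 4 h after dosing. Six mice per group, scored as number protected/number tested.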
(In general: Protection in the maximal electroshock model is a classic sign of anticonvulsant action.)

Data set [2] concerns Mus musculus. Kind of data set: Anticonvulsant activity in mouse assessed as protection against maximal electroshock-induced seizures at 100 mg/kg, ip measured after 0.5 hrs. The format is functional, organism-based. Also noted: dose 100 mg/kg. The gist of the method:
as §1

The nature of data set [3]: Neurotoxicity in ip dosed mouse assessed as time spent on rotarod by rotarod test. The format is toxicity, organism-based. The settings on record: in vivo. The gist of the method:
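Rotarod neurotoxicity in KunMing mice, 18–22 g, compounds in DMSO given i.p. Mice were pretrained on a 3.2 cm diameter rod at 10 rpm. Toxicity was defined as failure to stay on the rod for at least 1 min in each trial.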
On the technique in general: Falling from the rotarod earlier than controls is read as motor impairment.

For data set [4], the species on record is Mus musculus. Kind of data set: Protective index, ratio of TD50 for mouse by rotarod test to ED50 for mouse by MES test. Type of data set: functional.
The test system of data set [5] is Mus musculus. The experiment in a line: Anticonvulsant activity in mouse assessed as protection against maximal electroshock-induced seizures at 30 mg/kg, ip measured after 4 hrs. The format is functional, organism-based. On the set-up: dose 30 mg/kg. The gist of the method:
as §1

Data set [6] relates to Mus musculus. The experiment in a line: Anticonvulsant activity in mouse assessed as protection against maximal electroshock-induced seizures at 10 mg/kg, ip measured after 4 hrs. The format is functional, organism-based. Also noted: dose 10 mg/kg.
The test system of data set [7] is Mus musculus. Kind of data set: Anticonvulsant activity in mouse assessed as protection against maximal electroshock-induced seizures at 100 mg/kg, ip measured after 4 hrs. The format is functional, organism-based. On the set-up: dose 100 mg/kg. The gist of the method:
as §1

The subject of data set [8] is Mus musculus. The experiment in a line: Anticonvulsant activity in ip dosed mouse assessed as protection against maximal electroshock-induced seizures. The format is functional. A digest of the protocol: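 KunMing mice, 18–22 g, compounds in DMSO, given i.p. at a range of doses, groups of 10. MES test per NIH ADD program. Read-out was seizure protection, with at least three points in the 10–90% range.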

In data set [9] the test system is Mus musculus. The experiment in a line: Anticonvulsant activity in mouse assessed as protection against maximal electroshock-induced seizures at 300 mg/kg, ip measured after 4 hrs. The format is functional, organism-based. On the set-up: dose 300 mg/kg. The gist of the method: as §1
The test system of data set [10] is Mus musculus. Kind of data set: Anticonvulsant activity in mouse assessed as protection against maximal electroshock-induced seizures at 10 mg/kg, ip measured after 0.5 hrs. Also noted: dose 10 mg/kg. Type of data set: functional, organism-based.

Regarding `c1ccc(COc2ccc3c(c2)-c2nncn2CCO3)cc1`, the outcome in [1] and in [2] was Active. Also, the TD50 in data set [3] turned out to be 76 mg/kg. In addition, the PI in [4] came out at 4.6. Also, the result in [5], in data set [6], in data set [7] and in [9] was inactive. In addition, the ED50 in data set [8] is 16.4 mg/kg.

With `CCOc1ccc2c(c1)-c1nncn1CCO2`, in data set [2], the result was Active. The outcome in data set [5], in data set [6], in data set [7] and in data set [9] was inactive. The ED50 in data set [8] is over 100 mg/kg.

`Cc1ccc(COc2ccc3c(c2)-c2nncn2CCO3)cc1`: the outcome in [2] was Active. Moreover, the outcome in [5], in [6], in data set [7] and in [9] was inactive. Also, the 50% effective dose (ED50) in data set [8] was over 100 mg/kg.

For `CCCCCCOc1ccc2c(c1)-c1nncn1CCO2`, the result in [2] and in [10] was Active. Further, in [3], the TD50 came to 60 mg/kg. Moreover, in [4], the PI was 6. The outcome in [5], in [6], in data set [7] and in data set [9] was inactive. Also, in [8], the ED50 was 10 mg/kg.

As for `Brc1cccc(COc2ccc3c(c2)-c2nncn2CCO3)c1`, in data set [2], the outcome was Active. In [3], the TD50 was found to be 91.3 mg/kg. Also, the PI in [4] came to 3.6. Further, the outcome in [5], in data set [6], in [7] and in data set [9] was inactive. Further, the median effective dose (ED50) in [8] amounted to 25 mg/kg.

Consider `Fc1cccc(COc2ccc3c(c2)-c2nncn2CCO3)c1`, for which the result in [2] was Active. Further, the TD50 in data set [3] is 76 mg/kg. Also, in data set [4], the PI turned out to be 3.2. Moreover, the result in data set [5], in data set [6], in [7] and in data set [9] was inactive. Further, the median effective dose (ED50) in data set [8] came to 23.7 mg/kg.

Take `Clc1cccc(COc2ccc3c(c2)-c2nncn2CCO3)c1`: the outcome in [2] was Active. In addition, the TD50 in [3] stood at 127 mg/kg. In addition, the PI in data set [4] was found to be 1.5. Moreover, the result in [5], in [6], in data set [7] and in [9] was inactive. In data set [8], the ED50 was 82.2 mg/kg.

Turning to `Clc1ccccc1COc1ccc2c(c1)-c1nncn1CCO2`, in data set [2], the result was Active. The TD50 in [3] is 91.3 mg/kg. For the same compound, the PI in data set [4] stood at 2.4. Moreover, the outcome in [5], in data set [6], in data set [7] and in [9] was inactive. For the same compound, the ED50 in data set [8] is 38.3 mg/kg.

For `Fc1ccc(COc2ccc3c(c2)-c2nncn2CCO3)cc1`, the outcome in data set [2] was Active. Besides, the TD50 in data set [3] was found to be 63.4 mg/kg. For the same compound, in data set [4], the PI was determined as 2.3. In addition, the result in data set [5], in [6], in [7] and in data set [9] was inactive. Besides, the ED50 in [8] was determined as 27.4 mg/kg.

Turning to `Brc1ccccc1COc1ccc2c(c1)-c1nncn1CCO2`, the outcome in data set [2] was Active. Moreover, the TD50 in data set [3] is 110 mg/kg. For the same compound, the PI in data set [4] is recorded as 2.6. In addition, the result in data set [5], in data set [6], in data set [7] and in [9] was inactive. The ED50 in [8] is 41.7 mg/kg.

Regarding `Fc1ccccc1COc1ccc2c(c1)-c1nncn1CCO2`, the result in data set [1] and in data set [2] was Active. Besides, the TD50 in data set [3] is 91.3 mg/kg. The PI in data set [4] is listed as 5.1. The result in data set [5], in data set [6], in data set [7] and in [9] was inactive. Besides, the median effective dose (ED50) in [8] worked out at 18 mg/kg.

On to `CCCCOc1ccc2c(c1)-c1nncn1CCO2`, for which the outcome in [2] and in [10] was Active. The TD50 in data set [3] was 45.6 mg/kg. Moreover, the PI in data set [4] was found to be 4.2. Further, the outcome in [5], in data set [6], in [7] and in [9] was inactive. The ED50 in [8] was 11 mg/kg.

With `Clc1ccc(COc2ccc3c(c2)-c2nncn2CCO3)cc1`, the outcome in data set [2] was Active. Besides, the TD50 in data set [3] came to 110 mg/kg. Besides, the PI in data set [4] worked out at 1.8. The outcome in [5], in data set [6], in [7] and in data set [9] was inactive. Besides, the 50% effective dose (ED50) in data set [8] was found to be 60 mg/kg.

For `CCCCCCCCOc1ccc2c(c1)-c1nncn1CCO2`, the outcome in data set [2] and in data set [10] was Active. For the same compound, in data set [3], the TD50 turned out to be 63.4 mg/kg. In addition, in data set [4], the PI is on record as 5.8. For the same compound, the result in data set [5], in data set [6], in [7] and in [9] was inactive. Moreover, the ED50 in data set [8] was found to be 11 mg/kg.

As for `Brc1ccc(COc2ccc3c(c2)-c2nncn2CCO3)cc1`, the result in data set [2] was Active. Also, the result in [5], in data set [6], in data set [7] and in [9] was inactive. Besides, the median effective dose (ED50) in data set [8] is over 100 mg/kg.

Turning to `CCCOc1ccc2c(c1)-c1nncn1CCO2`, the outcome in data set [2] was Active. Moreover, the TD50 in data set [3] turned out to be 54.8 mg/kg. In data set [4], the PI came out at 2.9. Further, the outcome in [5], in data set [6], in data set [7] and in data set [9] was inactive. Further, in [8], the median effective dose (ED50) worked out at 19 mg/kg.

`CCCCCOc1ccc2c(c1)-c1nncn1CCO2`: the outcome in [2] and in data set [10] was Active. In addition, the TD50 in [3] came out at 60 mg/kg. In addition, in data set [4], the PI was found to be 3.8. The result in data set [5], in data set [6], in data set [7] and in data set [9] was inactive. In addition, the ED50 in data set [8] turned out to be 15.8 mg/kg.

On to `COc1ccc2c(c1)-c1nncn1CCO2`, for which the result in data set [5], in [6], in data set [7] and in data set [9] was inactive. The ED50 in data set [8] is over 100 mg/kg.

As to `COc1ccc(COc2ccc3c(c2)-c2nncn2CCO3)cc1`, in data set [2], the outcome was Active. Besides, the result in data set [5], in [6], in [7] and in [9] was inactive. Further, the ED50 in data set [8] was over 100 mg/kg.
